ChEMBL document CHEMBL1138494, “Human glucagon receptor antagonists with thiazole cores. A novel series with superior pharmacokinetic properties” (J Med Chem, 2009)

How the values were obtained:
[1] = Clearance in fasted Sprague-Dawley rat at 1.9 mg/kg, iv and 3.9 mg/kg, po by HTLC-MS/MS analysis; assay type: ADME, organism-based; settings: in vivo
How it was run: (§1)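 Rats were dosed intravenously and perorally in separate arms, and plasma concentration-time profiles were obtained. Half-life was taken from the iv arm. Clearance, oral bioavailability, Cmax and Tmax were derived from the profiles.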

Homo sapiens [2] = species: Homo sapiens; experiment: Selectivity for human recombinant glucagon receptor over human GLP1R
Homo sapiens [3] = species: Homo sapiens; experiment: Selectivity ratio of IC50 for human recombinant glucagon receptor to IC50 for human recombinant GIPR
How it was run: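 Competition binding of compounds to recombinant human glucagon and GIP receptors on BHK cell membranes, run in parallel as a scintillation proximity assay and, for selected compounds, as a membrane filtration assay.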

[4] = Tmax in fasted Sprague-Dawley rat at 1.9 mg/kg, iv and 3.9 mg/kg, po by HTLC-MS/MS analysis; assay type: ADME, organism-based; settings: in vivo
How it was run: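 Plasma concentration–time profiles were recorded after separate intravenous and peroral dosing at the per-compound doses listed. T_max is reported in min alongside C_max (ng/mL), intravenous half-life and clearance ((mL/min)/kg).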

[5] = molecular target: T1, Gastric inhibitory polypeptide receptor (Homo sapiens, UniProt P48546); experiment: Displacement of [125I]porcine GIP from human recombinant GIPR receptor expressed in BHK cells by scintillation proximity assay; assay type: cell-based
T1 sequence (P48546 whole entry): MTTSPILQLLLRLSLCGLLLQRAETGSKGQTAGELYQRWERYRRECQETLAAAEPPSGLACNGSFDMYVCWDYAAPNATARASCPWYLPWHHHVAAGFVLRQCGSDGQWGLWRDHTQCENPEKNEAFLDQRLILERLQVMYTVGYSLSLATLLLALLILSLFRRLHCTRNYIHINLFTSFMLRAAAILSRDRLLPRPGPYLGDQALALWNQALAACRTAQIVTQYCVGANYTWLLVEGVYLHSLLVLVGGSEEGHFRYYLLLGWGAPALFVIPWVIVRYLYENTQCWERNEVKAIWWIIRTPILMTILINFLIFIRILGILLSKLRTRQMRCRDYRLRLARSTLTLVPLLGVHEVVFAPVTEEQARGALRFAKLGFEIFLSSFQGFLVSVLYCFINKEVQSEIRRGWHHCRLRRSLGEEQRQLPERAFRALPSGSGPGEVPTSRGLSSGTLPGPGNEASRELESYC

[6] = Oral bioavailability in fasted Sprague-Dawley rat at 3.9 mg/kg by HTLC-MS/MS analysis; assay type: ADME, organism-based; settings: in vivo
How it was run: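 Separate intravenous and peroral dosing arms per compound, with plasma concentration followed against time. Oral bioavailability (F_po) is reported per compound together with the intravenous half-life and clearance. The dose used for each arm is listed per compound.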

Glucagon receptor = Glucagon receptor (Homo sapiens, UniProt P47871); experiment: Displacement of [125I]porcine glucagon from human recombinant glucagon receptor expressed in BHK cells by scintillation proximity assay; assay type: cell-based
Glucagon receptor, sequence (P47871 whole entry): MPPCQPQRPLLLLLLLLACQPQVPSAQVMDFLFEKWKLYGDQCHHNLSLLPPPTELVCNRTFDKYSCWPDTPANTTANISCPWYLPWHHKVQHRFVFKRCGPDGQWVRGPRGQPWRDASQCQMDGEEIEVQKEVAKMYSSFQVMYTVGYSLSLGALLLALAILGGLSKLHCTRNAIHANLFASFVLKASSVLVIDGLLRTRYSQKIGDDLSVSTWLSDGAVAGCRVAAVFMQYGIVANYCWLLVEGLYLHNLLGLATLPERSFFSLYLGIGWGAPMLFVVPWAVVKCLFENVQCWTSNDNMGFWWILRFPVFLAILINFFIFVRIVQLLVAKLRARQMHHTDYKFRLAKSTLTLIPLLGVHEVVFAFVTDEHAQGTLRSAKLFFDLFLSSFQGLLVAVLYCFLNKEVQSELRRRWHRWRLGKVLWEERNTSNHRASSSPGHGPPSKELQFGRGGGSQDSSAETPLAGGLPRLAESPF

[7] = Half life in fasted Sprague-Dawley rat plasma at 1.9 mg/kg, iv by HTLC-MS/MS analysis; assay type: ADME, organism-based; set-up: dose 1.9 mg/kg, route intravenous; how it was run: as §1
[8] = Cmax in fasted Sprague-Dawley rat at 1.9 mg/kg, iv and 3.9 mg/kg, po by HTLC-MS/MS analysis; assay type: ADME, organism-based; settings: in vivo; how it was run: as §1

clearance [1]: 44 mL/min/kg
fold change (FC) (Homo sapiens [2]): > 50
fold change (FC) (Homo sapiens [3]): 5
Tmax [4]: 30 min
IC50 [5]: 368 nM
bioavailability [6]: 3%
IC50 (Glucagon receptor): 48 nM
half-life [7]: 35 min
Cmax [8]: 36 ng/mL
SMILES: O=C(O)CCNC(=O)c1ccc(CN(c2ccc(C3=CCCCC3)cc2)c2nc(-c3ccc(C(F)(F)F)cc3)cs2)cc1
